From PMC5832441 (Nature, 2017)

Tests used:
[1] = test system: calcitonin receptor (CTR); experiment: cAMP accumulation in transfected COS7 or 3T3-FlpIn cells; format: cell-based, human
Method in brief: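 COS7 or 3T3-FlpIn cells transfected with PEI (DNA:PEI 1:6 in 150mM NaCl, 15 min), plated at 3 × 10⁴/well and held 48 h at 37°C, 5% CO₂. Signals converted to cAMP using a parallel standard curve, then normalised to 100 μM forskolin within each cell line. For efficacy, Black-Leff operational model (Logτ_c) applied, corrected for cell-surface expression.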

[2] = test system: HA-FLAG-3C-CTR-3C-8xHis CTR with Gs protein heterotrimer; experiment: [35S]GTPγS binding on CTR expressed in insect cells; format: biochemical, human; conditions: insect cell membranes, absence and presence of Gs heterotrimer; four independent experiments
[3] = test system: CTR; conditions: cited from earlier work
[4] = test system: calcitonin receptor (CTR); experiment: ERK1/2 phosphorylation; format: cell-based, human; conditions: H302A mutant, 3T3-FlpIn cells; four independent experiments in duplicate
Method in brief: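 3T3-FlpIn cells grown in DMEM with 10% v/v FBS at 37°C. Transient transfection used PEI; DNA and PEI in 150mM NaCl were combined 1:6 and left 15 min before adding to the cell suspension. Cells were plated at 3 × 10⁴/well and held 48 h at 37°C, 5% CO₂ before the pERK1/2 AlphaScreen read.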

[5] = test system: calcitonin receptor (CTR); experiment: Whole cell radioligand competition binding with 125I-sCT; design: species or system human; conditions: competition with 125I-sCT(8-32), N130D mutant; five independent experiments
Method in brief: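 Cos7 cells in DMEM/10% FBS, transiently transfected with PEI (DNA:PEI 1:6 in 150mM NaCl, 15 min) and seeded at 3 × 10⁴/well for 48 h at 37°C, 5% CO₂. Total binding: 0.05 nM ¹²⁵I-sCT(8-32) alone. Nonspecific binding: co-incubation with 1 μM sCT(8-32). Each experiment normalised to its own specific binding.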

[6] = cell surface ELISA to N-terminal epitope tag; conditions: glycan lost; control: WT CTR

For salmon calcitonin [sCT], which “sCT-mediated cAMP efficacy at Δ414 CTR” value ([1]; COS7 cells, truncation after Trp413, 5 independent experiments in duplicate) is on record?
The value was “no effect on receptor function”.

And the “sCT potency in cAMP production at H302A CTR” value ([1]; H302A mutant, 3T3-FlpIn cells, four independent experiments in duplicate)?
Its value is “reduced potency”.

What about the “sCT potency in cAMP accumulation at N130D CTR relative to WT” value ([1]; N130D mutant, five independent experiments) of the same molecule?
Its value is “reduce the potency”.

What about the “G protein activation via GTPγS binding, sCT concentration response” value [2] of the same molecule?
The value was “can robustly activate Gs”.

And the off-rate [3]?
The off-rate was “very slow off-rate”.

What about the “sCT potency in phosphorylation of ERK1/2 at H302A CTR” value [4] of the same molecule?
Its value is “reduced potency”.

And the “sCT affinity at N130D CTR compared to WT” value [5]?
Its value is “reduced affinity”.

B1: calcitonin receptor (CTR): N28D (protein)
parent chain: MRFTFTSRCLALFLLLNHPTPILPAFSNQTYPTIEPKPFLYVVGRKKMMDAQYKCYDRMQQLPAYQGEGPYCNRTWDGWLCWDDTPAGVLSYQFCPDYFPDFDPSEKVTKYCDEKGVWFKHPENNRTWSNYTMCNAFTPEKLKNAYVLYYLAIVGHSLSIFTLVISLGIFVFFRSLGCQRVTLHKNMFLTYILNSMIIIIHLVEVVPNGELVRRDPVSCKILHFFHQYMMACNYFWMLCEGIYLHTLIVVAVFTEKQRLRWYYLLGWGFPLVPTTIHAITRAVYFNDNCWLSVETHLLYIIHGPVMAALVVNFFFLLNIVRVLVTKMRETHEAESHMYLKAVKATMILVPLLGIQFVVFPWRPSNKMLGKIYDYVMHSLIHFQGFFVATIYCFCNNEVQTTVKRQWAQFKIQWNQRWGRRPSNRSARAAAAAAEAGDIPIYICHQELRNEPANNQGEESAEIIPLNIIEQESSA
With B1 as the molecule, how does the expression_or_secretion [6] read?
The expression_or_secretion was “no change”.

B2: calcitonin receptor (CTR): N73D (protein)
parent chain: MRFTFTSRCLALFLLLNHPTPILPAFSNQTYPTIEPKPFLYVVGRKKMMDAQYKCYDRMQQLPAYQGEGPYCNRTWDGWLCWDDTPAGVLSYQFCPDYFPDFDPSEKVTKYCDEKGVWFKHPENNRTWSNYTMCNAFTPEKLKNAYVLYYLAIVGHSLSIFTLVISLGIFVFFRSLGCQRVTLHKNMFLTYILNSMIIIIHLVEVVPNGELVRRDPVSCKILHFFHQYMMACNYFWMLCEGIYLHTLIVVAVFTEKQRLRWYYLLGWGFPLVPTTIHAITRAVYFNDNCWLSVETHLLYIIHGPVMAALVVNFFFLLNIVRVLVTKMRETHEAESHMYLKAVKATMILVPLLGIQFVVFPWRPSNKMLGKIYDYVMHSLIHFQGFFVATIYCFCNNEVQTTVKRQWAQFKIQWNQRWGRRPSNRSARAAAAAAEAGDIPIYICHQELRNEPANNQGEESAEIIPLNIIEQESSA
For B2, which expression_or_secretion [6] is on record?
The expression_or_secretion was “no change”.

B3: calcitonin receptor (CTR): N130D (protein)
parent chain: MRFTFTSRCLALFLLLNHPTPILPAFSNQTYPTIEPKPFLYVVGRKKMMDAQYKCYDRMQQLPAYQGEGPYCNRTWDGWLCWDDTPAGVLSYQFCPDYFPDFDPSEKVTKYCDEKGVWFKHPENNRTWSNYTMCNAFTPEKLKNAYVLYYLAIVGHSLSIFTLVISLGIFVFFRSLGCQRVTLHKNMFLTYILNSMIIIIHLVEVVPNGELVRRDPVSCKILHFFHQYMMACNYFWMLCEGIYLHTLIVVAVFTEKQRLRWYYLLGWGFPLVPTTIHAITRAVYFNDNCWLSVETHLLYIIHGPVMAALVVNFFFLLNIVRVLVTKMRETHEAESHMYLKAVKATMILVPLLGIQFVVFPWRPSNKMLGKIYDYVMHSLIHFQGFFVATIYCFCNNEVQTTVKRQWAQFKIQWNQRWGRRPSNRSARAAAAAAEAGDIPIYICHQELRNEPANNQGEESAEIIPLNIIEQESSA
For B3, which expression_or_secretion [6] is on record?
Its expression_or_secretion is “no change”.

B4: calcitonin receptor (CTR): N125D (protein)
parent chain: MRFTFTSRCLALFLLLNHPTPILPAFSNQTYPTIEPKPFLYVVGRKKMMDAQYKCYDRMQQLPAYQGEGPYCNRTWDGWLCWDDTPAGVLSYQFCPDYFPDFDPSEKVTKYCDEKGVWFKHPENNRTWSNYTMCNAFTPEKLKNAYVLYYLAIVGHSLSIFTLVISLGIFVFFRSLGCQRVTLHKNMFLTYILNSMIIIIHLVEVVPNGELVRRDPVSCKILHFFHQYMMACNYFWMLCEGIYLHTLIVVAVFTEKQRLRWYYLLGWGFPLVPTTIHAITRAVYFNDNCWLSVETHLLYIIHGPVMAALVVNFFFLLNIVRVLVTKMRETHEAESHMYLKAVKATMILVPLLGIQFVVFPWRPSNKMLGKIYDYVMHSLIHFQGFFVATIYCFCNNEVQTTVKRQWAQFKIQWNQRWGRRPSNRSARAAAAAAEAGDIPIYICHQELRNEPANNQGEESAEIIPLNIIEQESSA
Which expression_or_secretion [6] does the source give for B4 here?
The expression_or_secretion was “no change”.
